Assay results as given in ChEMBL document CHEMBL1250448, “Inhibitor hijacking of Akt activation” (Nat Chem Biol, 2009).

Columns and labels:
[1] = target: RAC-beta serine/threonine-protein kinase (Homo sapiens) (UniProt P31751); assay: Inhibition of AKT2 at 1 uM in presence of 10 uM ATP by Select Screen kinase assay relative to untreated control
Summary of the method: (§1)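 Single-point screen at 1 μM against a panel of 220 purified kinases, run by Invitrogen staff as a SelectScreen profiling service. Read-out is percent inhibition of kinase activity.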

[2] = target: Vascular endothelial growth factor receptor 2 (Homo sapiens) (UniProt P35968); assay: Inhibition of KDR at 1 uM in presence of 10 uM ATP by Select Screen kinase assay relative to untreated control
Summary of the method: (§2)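 Single-concentration profiling at 1 μM against a panel of 220 purified kinases, run as an outsourced SelectScreen kinase profiling service. Activity is expressed as percent inhibition.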

[3] = target: Protein kinase C theta type (Homo sapiens) (UniProt Q04759); assay: Inhibition of PRKCQ at 1 uM in presence of 10 uM ATP by Select Screen kinase assay relative to untreated control
[4] = target: Mitogen-activated protein kinase kinase kinase kinase 2 (Homo sapiens) (UniProt Q12851); assay: Inhibition of MAP4K2 at 1 uM in presence of 10 uM ATP by Select Screen kinase assay relative to untreated control
[5] = target: cAMP-dependent protein kinase catalytic subunit PRKX (Homo sapiens) (UniProt P51817); assay: Inhibition of PRKX at 1 uM in presence of 10 uM ATP by Select Screen kinase assay relative to untreated control
[6] = target: Protein kinase C eta type (Homo sapiens) (UniProt P24723); assay: Inhibition of PRKCH at 1 uM in presence of 10 uM ATP by Select Screen kinase assay relative to untreated control
[7] = target: Serine/threonine-protein kinase 3 (Homo sapiens) (UniProt Q13188); assay: Inhibition of STK3 at 1 uM in presence of 10 uM ATP by Select Screen kinase assay relative to untreated control
[8] = target: Serine/threonine-protein kinase pim-1 (Homo sapiens) (UniProt P11309); assay: Inhibition of PIM1 at 1 uM in presence of 10 uM ATP by Select Screen kinase assay relative to untreated control
Summary of the method: (§3)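 Profiling panel of 220 purified kinases (SelectScreen), each compound tested at 1 μM. Read-out is percent inhibition of kinase activity.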

[9] = target: Aurora kinase A (Homo sapiens) (UniProt O14965); assay: Inhibition of STK6 at 1 uM in presence of 10 uM ATP by Select Screen kinase assay relative to untreated control
Summary of the method: (§4)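 Commercial SelectScreen profiling panel of 220 purified kinases. Each kinase was tested at a single inhibitor concentration of 1 μM, and activity was expressed as percent inhibition.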

[10] = target: RAC-gamma serine/threonine-protein kinase (Homo sapiens) (UniProt Q9Y243); assay: Inhibition of AKT3 at 1 uM in presence of 10 uM ATP by Select Screen kinase assay relative to untreated control; summary of the method: as §1
[11] = test system: Proto-oncogene tyrosine-protein kinase receptor Ret (Homo sapiens), P07949 [V804L]; assay: Inhibition of RET V804L mutant at 1 uM in presence of 10 uM ATP by Select Screen kinase assay relative to untreated control; summary of the method: as §4
[12] = target: Cyclin-dependent kinase 2/cyclin A (Homo sapiens) (UniProt P24941+P20248+P78396); assay: Inhibition of CDK2/cyclin A at 1 uM in presence of 10 uM ATP by Select Screen kinase assay relative to untreated control; type: protein-complex assay; summary of the method: as §1
[13] = target: Casein kinase II subunit alpha (Homo sapiens) (UniProt P68400); assay: Inhibition of CSNK2A1 at 1 uM in presence of 10 uM ATP by Select Screen kinase assay relative to untreated control
Summary of the method: (§5)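 Part of a 220-kinase panel of purified kinases, each tested with compound at 1 μM. Percent inhibition was measured in the Invitrogen SelectScreen profiling assay.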

[14] = target: Tyrosine-protein kinase JAK3 (Homo sapiens) (UniProt P52333); assay: Inhibition of JAK3 at 1 uM in presence of 10 uM ATP by Select Screen kinase assay relative to untreated control; summary of the method: as §2
[15] = target: Ribosomal protein S6 kinase alpha-4 (Homo sapiens) (UniProt O75676); assay: Inhibition of RPS6KA4 at 1 uM in presence of 10 uM ATP by Select Screen kinase assay relative to untreated control
[16] = target: cAMP-dependent protein kinase catalytic subunit alpha (Homo sapiens) (UniProt P17612); assay: Inhibition of PRKACA (PKA) at 1 uM in presence of 10 uM ATP by Select Screen kinase assay relative to untreated control
[17] = target: Ribosomal protein S6 kinase alpha-6 (Homo sapiens) (UniProt Q9UK32); assay: Inhibition of RPS6KA6 at 1 uM in presence of 10 uM ATP by Select Screen kinase assay relative to untreated control; summary of the method: as §4
[18] = target: Aurora kinase B (Homo sapiens) (UniProt Q96GD4); assay: Inhibition of AURKB at 1 uM in presence of 10 uM ATP by Select Screen kinase assay relative to untreated control
[19] = target: Muscle, skeletal receptor tyrosine-protein kinase (Homo sapiens) (UniProt O15146); assay: Inhibition of MUSK at 1 uM in presence of 100 uM ATP by Select Screen kinase assay relative to untreated control
[20] = target: Serine/threonine-protein kinase 4 (Homo sapiens) (UniProt Q13043); assay: Inhibition of STK4 at 1 uM in presence of 10 uM ATP by Select Screen kinase assay relative to untreated control; summary of the method: as §4
[21] = target: Misshapen-like kinase 1 (Homo sapiens) (UniProt Q8N4C8); assay: Inhibition of MINK1 at 1 uM in presence of 10 uM ATP by Select Screen kinase assay relative to untreated control
[22] = target: Serine/threonine-protein kinase D3 (Homo sapiens) (UniProt O94806); assay: Inhibition of PRKCN at 1 uM in presence of 10 uM ATP by Select Screen kinase assay relative to untreated control
[23] = target: Serine/threonine-protein kinase N1 (Homo sapiens) (UniProt Q16512); assay: Inhibition of PKN1 at 1 uM in presence of 10 uM ATP by Select Screen kinase assay relative to untreated control; summary of the method: as §3
[24] = target: Dual specificity tyrosine-phosphorylation-regulated kinase 4 (Homo sapiens) (UniProt Q9NR20); assay: Inhibition of DYRK4 at 1 uM in presence of 10 uM ATP by Select Screen kinase assay relative to untreated control; summary of the method: as §3
[25] = target: Protein kinase C epsilon type (Homo sapiens) (UniProt Q02156); assay: Inhibition of PKCE at 1 uM in presence of 10 uM ATP by Select Screen kinase assay relative to untreated control
[26] = target: Dual specificity tyrosine-phosphorylation-regulated kinase 3 (Homo sapiens) (UniProt O43781); assay: Inhibition of DYRK3 at 1 uM in presence of 10 uM ATP by Select Screen kinase assay relative to untreated control; summary of the method: as §5
[27] = target: MAP kinase-activated protein kinase 3 (Homo sapiens) (UniProt Q16644); assay: Inhibition of MAPKAPK3 at 1 uM in presence of 10 uM ATP by Select Screen kinase assay relative to untreated control
Sequence of MAP kinase-activated protein kinase 3 (Homo sapiens) (Q16644 whole entry, looked up): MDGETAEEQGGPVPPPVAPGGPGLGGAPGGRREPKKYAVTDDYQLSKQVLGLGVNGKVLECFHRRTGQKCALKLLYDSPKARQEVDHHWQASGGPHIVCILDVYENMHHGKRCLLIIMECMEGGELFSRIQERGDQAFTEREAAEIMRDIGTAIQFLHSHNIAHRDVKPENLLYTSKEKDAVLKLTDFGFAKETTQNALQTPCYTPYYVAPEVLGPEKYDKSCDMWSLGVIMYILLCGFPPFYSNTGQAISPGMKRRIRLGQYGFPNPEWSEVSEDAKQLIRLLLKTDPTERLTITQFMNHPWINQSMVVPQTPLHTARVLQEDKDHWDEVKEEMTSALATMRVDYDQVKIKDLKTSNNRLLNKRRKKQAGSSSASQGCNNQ

Sequence of Vascular endothelial growth factor receptor 2 (Homo sapiens) (P35968 whole entry): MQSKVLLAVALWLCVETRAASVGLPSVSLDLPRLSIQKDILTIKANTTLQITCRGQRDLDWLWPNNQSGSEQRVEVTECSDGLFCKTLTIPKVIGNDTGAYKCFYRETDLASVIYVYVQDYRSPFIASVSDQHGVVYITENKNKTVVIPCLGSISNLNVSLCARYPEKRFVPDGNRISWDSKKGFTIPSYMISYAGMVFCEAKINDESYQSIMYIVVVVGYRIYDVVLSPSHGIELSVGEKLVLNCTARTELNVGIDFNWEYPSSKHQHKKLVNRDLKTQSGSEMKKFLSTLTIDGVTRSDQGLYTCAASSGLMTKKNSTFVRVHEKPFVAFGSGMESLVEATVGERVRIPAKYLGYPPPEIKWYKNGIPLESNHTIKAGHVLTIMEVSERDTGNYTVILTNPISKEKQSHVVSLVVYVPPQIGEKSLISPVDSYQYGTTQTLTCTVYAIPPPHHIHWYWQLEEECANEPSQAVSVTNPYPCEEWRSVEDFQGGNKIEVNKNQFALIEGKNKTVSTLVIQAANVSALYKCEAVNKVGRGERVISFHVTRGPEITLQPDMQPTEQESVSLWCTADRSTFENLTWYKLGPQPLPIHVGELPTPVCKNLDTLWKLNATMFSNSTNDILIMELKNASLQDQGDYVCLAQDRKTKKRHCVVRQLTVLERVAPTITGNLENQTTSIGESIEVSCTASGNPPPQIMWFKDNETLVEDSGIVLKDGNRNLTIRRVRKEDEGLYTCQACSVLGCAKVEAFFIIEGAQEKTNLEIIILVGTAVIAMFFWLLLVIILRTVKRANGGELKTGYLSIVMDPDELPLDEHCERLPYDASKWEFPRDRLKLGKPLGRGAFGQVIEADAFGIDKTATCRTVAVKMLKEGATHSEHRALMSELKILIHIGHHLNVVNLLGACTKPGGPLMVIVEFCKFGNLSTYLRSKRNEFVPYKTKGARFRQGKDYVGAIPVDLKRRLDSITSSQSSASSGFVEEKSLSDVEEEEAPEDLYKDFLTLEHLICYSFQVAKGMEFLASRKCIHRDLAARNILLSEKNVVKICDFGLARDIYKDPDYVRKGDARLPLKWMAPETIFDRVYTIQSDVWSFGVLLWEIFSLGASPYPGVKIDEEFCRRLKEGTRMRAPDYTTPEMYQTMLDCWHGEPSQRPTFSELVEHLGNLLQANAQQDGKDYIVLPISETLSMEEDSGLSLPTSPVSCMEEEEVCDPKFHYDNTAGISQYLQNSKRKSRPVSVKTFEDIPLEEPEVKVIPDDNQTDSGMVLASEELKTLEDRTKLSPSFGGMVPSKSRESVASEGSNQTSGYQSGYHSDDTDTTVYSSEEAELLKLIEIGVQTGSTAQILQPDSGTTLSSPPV
Sequence of Serine/threonine-protein kinase D3 (Homo sapiens) (O94806 whole entry): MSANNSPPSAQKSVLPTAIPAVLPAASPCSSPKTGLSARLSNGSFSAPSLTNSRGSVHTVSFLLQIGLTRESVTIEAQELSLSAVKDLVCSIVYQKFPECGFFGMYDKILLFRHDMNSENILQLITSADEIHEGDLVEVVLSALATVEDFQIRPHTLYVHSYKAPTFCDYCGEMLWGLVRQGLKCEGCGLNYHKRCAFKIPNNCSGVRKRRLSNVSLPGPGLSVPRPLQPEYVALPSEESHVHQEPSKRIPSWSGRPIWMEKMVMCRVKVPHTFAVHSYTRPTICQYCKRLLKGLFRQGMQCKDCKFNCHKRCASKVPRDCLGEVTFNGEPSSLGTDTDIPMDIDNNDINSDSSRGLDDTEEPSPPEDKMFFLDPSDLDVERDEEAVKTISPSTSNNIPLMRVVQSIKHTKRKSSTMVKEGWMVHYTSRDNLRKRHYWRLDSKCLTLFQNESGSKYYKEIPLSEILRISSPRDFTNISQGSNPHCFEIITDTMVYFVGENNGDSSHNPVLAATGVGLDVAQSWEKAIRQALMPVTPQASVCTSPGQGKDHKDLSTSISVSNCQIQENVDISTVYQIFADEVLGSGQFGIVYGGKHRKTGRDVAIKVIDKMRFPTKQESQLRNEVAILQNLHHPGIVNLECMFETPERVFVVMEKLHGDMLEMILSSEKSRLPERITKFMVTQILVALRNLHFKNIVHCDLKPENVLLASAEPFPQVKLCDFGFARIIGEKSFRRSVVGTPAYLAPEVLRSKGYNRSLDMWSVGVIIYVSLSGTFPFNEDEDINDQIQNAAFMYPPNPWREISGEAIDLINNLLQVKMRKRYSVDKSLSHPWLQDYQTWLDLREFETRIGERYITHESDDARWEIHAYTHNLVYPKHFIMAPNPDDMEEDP
Sequence of Casein kinase II subunit alpha (Homo sapiens) (P68400 whole entry, looked up): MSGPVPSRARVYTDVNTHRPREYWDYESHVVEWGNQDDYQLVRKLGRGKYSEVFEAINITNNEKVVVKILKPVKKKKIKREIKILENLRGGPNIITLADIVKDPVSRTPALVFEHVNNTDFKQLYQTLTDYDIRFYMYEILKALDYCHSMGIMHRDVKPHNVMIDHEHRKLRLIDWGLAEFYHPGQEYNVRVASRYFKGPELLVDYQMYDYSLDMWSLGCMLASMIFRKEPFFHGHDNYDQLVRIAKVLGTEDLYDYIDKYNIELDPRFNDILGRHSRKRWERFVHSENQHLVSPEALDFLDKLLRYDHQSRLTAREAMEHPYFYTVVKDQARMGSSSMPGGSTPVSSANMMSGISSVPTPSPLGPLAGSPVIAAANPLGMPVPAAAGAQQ
Sequence of RAC-gamma serine/threonine-protein kinase (Homo sapiens) (Q9Y243 whole entry): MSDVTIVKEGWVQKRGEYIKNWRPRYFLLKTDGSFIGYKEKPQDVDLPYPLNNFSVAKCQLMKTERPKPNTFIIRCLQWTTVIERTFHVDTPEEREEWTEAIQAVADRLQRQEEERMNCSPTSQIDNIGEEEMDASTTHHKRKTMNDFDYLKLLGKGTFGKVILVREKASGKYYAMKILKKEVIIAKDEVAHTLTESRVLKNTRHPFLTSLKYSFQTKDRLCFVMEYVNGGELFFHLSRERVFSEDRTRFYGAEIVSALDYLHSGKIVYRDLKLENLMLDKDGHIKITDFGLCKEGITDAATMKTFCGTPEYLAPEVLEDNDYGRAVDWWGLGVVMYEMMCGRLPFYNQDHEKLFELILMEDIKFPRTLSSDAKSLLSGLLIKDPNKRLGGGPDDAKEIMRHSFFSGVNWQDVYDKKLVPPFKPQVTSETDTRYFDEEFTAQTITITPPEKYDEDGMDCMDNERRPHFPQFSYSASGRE
Sequence of Aurora kinase A (Homo sapiens) (O14965 whole entry): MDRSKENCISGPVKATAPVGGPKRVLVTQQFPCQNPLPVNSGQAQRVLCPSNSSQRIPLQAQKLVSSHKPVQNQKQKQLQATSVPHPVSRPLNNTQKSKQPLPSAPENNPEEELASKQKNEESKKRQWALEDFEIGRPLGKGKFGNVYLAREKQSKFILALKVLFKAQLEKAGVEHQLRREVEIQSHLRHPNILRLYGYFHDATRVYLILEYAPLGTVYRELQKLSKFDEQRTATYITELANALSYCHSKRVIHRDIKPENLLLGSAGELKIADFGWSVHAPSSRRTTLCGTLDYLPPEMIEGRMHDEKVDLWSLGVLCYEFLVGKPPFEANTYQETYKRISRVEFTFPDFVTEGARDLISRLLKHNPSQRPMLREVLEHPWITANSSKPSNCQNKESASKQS
Sequence of Aurora kinase B (Homo sapiens) (Q96GD4 whole entry, looked up): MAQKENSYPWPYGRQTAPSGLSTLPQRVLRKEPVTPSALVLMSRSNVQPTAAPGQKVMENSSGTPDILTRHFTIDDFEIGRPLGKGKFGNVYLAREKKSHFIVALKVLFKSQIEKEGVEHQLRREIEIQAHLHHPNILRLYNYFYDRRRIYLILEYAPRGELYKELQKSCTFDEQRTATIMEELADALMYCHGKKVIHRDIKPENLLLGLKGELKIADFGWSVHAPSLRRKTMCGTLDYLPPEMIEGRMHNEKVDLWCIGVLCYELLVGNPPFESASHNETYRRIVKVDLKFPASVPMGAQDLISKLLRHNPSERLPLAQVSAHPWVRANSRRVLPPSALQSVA
Sequence of Serine/threonine-protein kinase 3 (Homo sapiens) (Q13188 whole entry): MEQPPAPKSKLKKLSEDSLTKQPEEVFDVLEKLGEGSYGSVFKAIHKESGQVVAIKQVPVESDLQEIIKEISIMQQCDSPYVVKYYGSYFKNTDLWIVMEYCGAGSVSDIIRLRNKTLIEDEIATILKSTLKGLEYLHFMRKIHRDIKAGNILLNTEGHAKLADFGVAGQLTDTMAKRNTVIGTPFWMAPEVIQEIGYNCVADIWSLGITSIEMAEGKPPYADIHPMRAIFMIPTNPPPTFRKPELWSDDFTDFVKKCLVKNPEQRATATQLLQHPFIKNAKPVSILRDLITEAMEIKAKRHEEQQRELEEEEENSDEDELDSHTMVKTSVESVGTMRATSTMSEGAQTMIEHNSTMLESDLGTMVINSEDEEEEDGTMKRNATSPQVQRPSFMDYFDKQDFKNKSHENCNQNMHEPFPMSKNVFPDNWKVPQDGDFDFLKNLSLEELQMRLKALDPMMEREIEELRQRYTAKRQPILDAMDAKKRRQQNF

| inhibition [1] [%] | inhibition [2] [%] | inhibition [3] [%] | inhibition [4] [%] | inhibition [5] [%] | inhibition [6] [%] | inhibition [7] [%] | inhibition [8] [%] | inhibition [9] [%] | inhibition [10] [%] | inhibition [11] [%] | inhibition [12] [%] | inhibition [13] [%] | inhibition [14] [%] | inhibition [15] [%] | inhibition [16] [%] | inhibition [17] [%] | inhibition [18] [%] | inhibition [19] [%] | inhibition [20] [%] | also measured | SMILES |
| --- | --- | --- | --- | --- | --- | --- | --- | --- | --- | --- | --- | --- | --- | --- | --- | --- | --- | --- | --- | --- | --- |
| 9 | 79 | 38 | 97 | 105 | 7 | 21 | 9 | 97 | 3 | 93 | 84 | 16 | 89 | 75 | 28 | 58 | 103 | 76 | 36 | inhibition [21]: 38%; inhibition [22]: 83%; inhibition [23]: 84%; inhibition [24]: 2%; inhibition [25]: 47%; inhibition [26]: 50%; inhibition [27]: 10% | O=C(NCCCNc1nc(Nc2cccc(NC(=O)N3CCCC3)c2)ncc1I)c1cccs1 |
| 12 | 52 | 15 | 18 | 21 | 8 | 9 | 20 | 22 | 17 | 66 | 2 | 18 | -1 | 90 | 48 | 28 | 20 | 19 | 19 | inhibition [21]: 71%; inhibition [22]: 18%; inhibition [23]: 18%; inhibition [24]: 3%; inhibition [25]: 13%; inhibition [26]: 69%; inhibition [27]: 11% | COc1ccccc1N1CCN(c2ncnc3[nH]nc(Br)c23)CC1 |
